Measurements reported in ChEMBL document CHEMBL1165965, “Synthesis and structure-activity relationships of 1,2,3,4-tetrahydropyrido[2,3-b]pyrazines as potent and selective inhibitors of the anaplastic lymphoma kinase” (Bioorg Med Chem, 2010).

Experiments:
[1] = biological target: Protein kinase C delta type (Homo sapiens) (UniProt Q05655); experiment: Inhibition of PRKCD at 1 uM
[2] = biological target: STE20-like serine/threonine-protein kinase (Homo sapiens) (UniProt Q9H2G2); experiment: Inhibition of SLK at 1 uM
[3] = biological target: Tyrosine-protein kinase receptor Tie-1 (Homo sapiens) (UniProt P35590); experiment: Inhibition of TIE1 at 1 uM
[4] = biological target: T1, Serine/threonine-protein kinase D3 (Homo sapiens) (UniProt O94806); experiment: Inhibition of PRKD3 at 1 uM
T1 sequence (whole entry): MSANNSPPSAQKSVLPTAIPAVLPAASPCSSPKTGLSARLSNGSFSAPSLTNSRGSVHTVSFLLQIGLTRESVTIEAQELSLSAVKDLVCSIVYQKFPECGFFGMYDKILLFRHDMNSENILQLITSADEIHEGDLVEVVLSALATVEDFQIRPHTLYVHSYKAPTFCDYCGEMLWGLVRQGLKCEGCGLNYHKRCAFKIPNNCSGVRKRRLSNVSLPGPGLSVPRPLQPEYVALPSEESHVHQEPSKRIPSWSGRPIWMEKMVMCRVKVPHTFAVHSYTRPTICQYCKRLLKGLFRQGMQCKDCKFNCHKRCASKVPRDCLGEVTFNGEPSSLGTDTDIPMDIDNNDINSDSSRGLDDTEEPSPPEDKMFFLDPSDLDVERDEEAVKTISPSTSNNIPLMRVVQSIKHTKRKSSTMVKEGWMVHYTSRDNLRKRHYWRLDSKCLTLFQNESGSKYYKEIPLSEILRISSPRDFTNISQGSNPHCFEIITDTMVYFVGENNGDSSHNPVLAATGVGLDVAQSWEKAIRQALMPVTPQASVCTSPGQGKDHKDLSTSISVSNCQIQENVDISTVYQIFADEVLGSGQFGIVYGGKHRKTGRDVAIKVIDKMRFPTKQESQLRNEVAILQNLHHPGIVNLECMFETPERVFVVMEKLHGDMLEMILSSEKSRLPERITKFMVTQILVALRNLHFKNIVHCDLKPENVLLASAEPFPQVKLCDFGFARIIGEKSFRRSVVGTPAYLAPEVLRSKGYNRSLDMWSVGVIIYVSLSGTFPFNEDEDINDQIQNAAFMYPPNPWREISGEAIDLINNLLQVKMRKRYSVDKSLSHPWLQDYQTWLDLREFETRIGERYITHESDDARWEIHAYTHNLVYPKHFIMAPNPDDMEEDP

[5] = test system: Phosphatidylinositol 4,5-bisphosphate 3-kinase catalytic subunit alpha isoform (Homo sapiens), P42336 [E545A]; experiment: Inhibition of PIK3CA E545A mutant at 1 uM
[6] = biological target: T2, Serine/threonine-protein kinase D2 (Homo sapiens) (UniProt Q9BZL6); experiment: Inhibition of PRKD2 at 1 uM
T2 sequence (whole entry): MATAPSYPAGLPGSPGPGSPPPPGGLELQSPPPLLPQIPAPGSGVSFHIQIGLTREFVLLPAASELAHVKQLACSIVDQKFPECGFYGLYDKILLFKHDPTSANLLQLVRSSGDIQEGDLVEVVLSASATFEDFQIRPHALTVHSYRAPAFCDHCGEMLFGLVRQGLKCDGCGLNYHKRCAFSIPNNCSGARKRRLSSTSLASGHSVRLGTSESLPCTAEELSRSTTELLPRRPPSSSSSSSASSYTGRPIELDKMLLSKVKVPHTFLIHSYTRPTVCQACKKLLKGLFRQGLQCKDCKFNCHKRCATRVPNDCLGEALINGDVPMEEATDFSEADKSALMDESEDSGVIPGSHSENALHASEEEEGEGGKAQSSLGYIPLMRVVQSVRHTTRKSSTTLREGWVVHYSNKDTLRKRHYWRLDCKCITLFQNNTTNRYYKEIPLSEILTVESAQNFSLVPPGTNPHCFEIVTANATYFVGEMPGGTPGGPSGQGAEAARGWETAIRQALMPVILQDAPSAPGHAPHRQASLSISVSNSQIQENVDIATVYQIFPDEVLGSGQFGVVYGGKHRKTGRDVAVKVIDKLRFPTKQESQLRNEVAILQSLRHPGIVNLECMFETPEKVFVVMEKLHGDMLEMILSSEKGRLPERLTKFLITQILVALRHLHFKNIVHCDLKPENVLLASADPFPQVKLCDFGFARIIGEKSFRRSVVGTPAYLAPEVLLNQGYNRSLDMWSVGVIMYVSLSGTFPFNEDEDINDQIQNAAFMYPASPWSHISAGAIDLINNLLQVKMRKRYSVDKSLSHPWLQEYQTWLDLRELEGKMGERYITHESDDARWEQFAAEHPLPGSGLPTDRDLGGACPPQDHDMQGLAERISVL

[7] = biological target: MAP kinase-activated protein kinase 2 (Homo sapiens) (UniProt P49137); experiment: Inhibition of MAPKAPK2 at 1 uM
[8] = biological target: T3, Serine/threonine-protein kinase TBK1 (Homo sapiens) (UniProt Q9UHD2); experiment: Inhibition of TBK1 at 1 uM
T3 sequence (whole entry): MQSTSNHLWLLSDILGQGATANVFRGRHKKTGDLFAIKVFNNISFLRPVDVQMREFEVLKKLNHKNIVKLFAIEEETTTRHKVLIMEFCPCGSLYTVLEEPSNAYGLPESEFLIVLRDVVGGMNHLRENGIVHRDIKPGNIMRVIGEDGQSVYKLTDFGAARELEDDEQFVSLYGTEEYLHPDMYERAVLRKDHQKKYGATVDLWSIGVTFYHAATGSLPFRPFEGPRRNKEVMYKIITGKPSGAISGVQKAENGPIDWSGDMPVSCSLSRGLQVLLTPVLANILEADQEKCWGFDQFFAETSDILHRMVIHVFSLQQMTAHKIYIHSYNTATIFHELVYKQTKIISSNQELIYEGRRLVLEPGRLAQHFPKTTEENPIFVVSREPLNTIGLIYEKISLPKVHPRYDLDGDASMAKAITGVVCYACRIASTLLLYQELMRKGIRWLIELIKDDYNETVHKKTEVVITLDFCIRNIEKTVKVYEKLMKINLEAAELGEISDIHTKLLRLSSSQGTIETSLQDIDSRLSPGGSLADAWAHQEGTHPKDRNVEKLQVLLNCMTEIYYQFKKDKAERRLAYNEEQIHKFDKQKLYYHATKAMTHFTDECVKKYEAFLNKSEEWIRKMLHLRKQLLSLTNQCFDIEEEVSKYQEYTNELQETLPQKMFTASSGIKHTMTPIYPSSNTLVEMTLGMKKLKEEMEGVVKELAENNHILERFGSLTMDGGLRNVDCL

[9] = test system: eIF-2-alpha kinase GCN2 (Homo sapiens), Q9P2K8 [S808G]; experiment: Inhibition of GCN2 domian 2 S808G mutant at 1 uM
Method in brief: (§1)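 Single-concentration screen on the Ambit KINOMEscan platform, run against a panel of 250–400 kinases. Per-kinase inhibition was also summarized as S(90), the fraction of kinases inhibited by more than 90%.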

[10] = biological target: Tyrosine-protein kinase Fgr (Homo sapiens) (UniProt P09769); experiment: Inhibition of FGR at 1 uM; method in brief: as §1
Chain of Tyrosine-protein kinase Fgr (Homo sapiens) (P09769 2-529 limits assumed): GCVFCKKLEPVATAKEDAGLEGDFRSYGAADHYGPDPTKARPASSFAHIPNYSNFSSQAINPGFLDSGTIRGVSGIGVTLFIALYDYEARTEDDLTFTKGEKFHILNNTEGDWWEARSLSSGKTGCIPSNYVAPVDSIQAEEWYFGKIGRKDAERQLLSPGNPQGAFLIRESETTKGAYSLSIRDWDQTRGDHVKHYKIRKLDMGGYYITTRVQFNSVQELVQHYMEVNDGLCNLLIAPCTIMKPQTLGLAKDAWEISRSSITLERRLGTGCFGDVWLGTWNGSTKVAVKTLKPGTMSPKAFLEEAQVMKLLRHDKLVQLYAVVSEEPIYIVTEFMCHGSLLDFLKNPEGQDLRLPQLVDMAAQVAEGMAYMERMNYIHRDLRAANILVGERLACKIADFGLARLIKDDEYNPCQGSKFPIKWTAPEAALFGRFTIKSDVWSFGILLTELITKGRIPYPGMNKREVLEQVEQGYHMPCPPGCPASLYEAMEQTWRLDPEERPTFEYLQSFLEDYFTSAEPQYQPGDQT

Chain of STE20-like serine/threonine-protein kinase (Homo sapiens) (Q9H2G2 whole entry, looked up): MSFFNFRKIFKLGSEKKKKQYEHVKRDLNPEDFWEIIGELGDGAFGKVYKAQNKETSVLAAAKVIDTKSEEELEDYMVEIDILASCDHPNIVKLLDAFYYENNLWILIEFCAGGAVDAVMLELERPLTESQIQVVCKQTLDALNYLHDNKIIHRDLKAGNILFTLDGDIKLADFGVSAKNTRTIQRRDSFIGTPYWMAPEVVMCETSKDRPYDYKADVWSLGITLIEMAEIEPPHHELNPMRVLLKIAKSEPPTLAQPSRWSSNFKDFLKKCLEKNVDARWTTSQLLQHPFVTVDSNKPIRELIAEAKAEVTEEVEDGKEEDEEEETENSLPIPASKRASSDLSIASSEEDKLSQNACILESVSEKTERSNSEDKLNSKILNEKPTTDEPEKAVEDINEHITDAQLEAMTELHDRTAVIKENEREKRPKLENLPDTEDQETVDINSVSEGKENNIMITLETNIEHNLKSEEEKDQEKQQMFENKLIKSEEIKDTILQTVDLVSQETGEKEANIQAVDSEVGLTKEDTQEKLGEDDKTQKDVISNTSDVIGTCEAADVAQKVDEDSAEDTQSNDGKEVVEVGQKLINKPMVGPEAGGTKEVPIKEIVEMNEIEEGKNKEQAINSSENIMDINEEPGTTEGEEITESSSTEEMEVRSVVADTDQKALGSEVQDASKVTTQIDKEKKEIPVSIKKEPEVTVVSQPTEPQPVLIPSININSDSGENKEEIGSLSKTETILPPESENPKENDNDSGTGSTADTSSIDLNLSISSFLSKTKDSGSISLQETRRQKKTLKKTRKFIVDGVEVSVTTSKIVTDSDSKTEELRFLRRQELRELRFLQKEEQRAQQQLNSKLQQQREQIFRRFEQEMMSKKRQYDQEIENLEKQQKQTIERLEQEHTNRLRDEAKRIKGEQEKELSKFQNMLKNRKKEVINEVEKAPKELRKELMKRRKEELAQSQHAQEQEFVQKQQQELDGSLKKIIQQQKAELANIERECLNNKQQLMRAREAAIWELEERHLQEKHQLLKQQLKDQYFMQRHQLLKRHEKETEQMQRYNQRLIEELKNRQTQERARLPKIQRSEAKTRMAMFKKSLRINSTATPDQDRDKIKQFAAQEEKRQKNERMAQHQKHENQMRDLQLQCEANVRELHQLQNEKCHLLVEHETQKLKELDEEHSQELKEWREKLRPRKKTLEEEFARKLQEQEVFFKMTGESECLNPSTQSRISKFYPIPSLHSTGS
Chain of MAP kinase-activated protein kinase 2 (Homo sapiens) (P49137 whole entry, looked up): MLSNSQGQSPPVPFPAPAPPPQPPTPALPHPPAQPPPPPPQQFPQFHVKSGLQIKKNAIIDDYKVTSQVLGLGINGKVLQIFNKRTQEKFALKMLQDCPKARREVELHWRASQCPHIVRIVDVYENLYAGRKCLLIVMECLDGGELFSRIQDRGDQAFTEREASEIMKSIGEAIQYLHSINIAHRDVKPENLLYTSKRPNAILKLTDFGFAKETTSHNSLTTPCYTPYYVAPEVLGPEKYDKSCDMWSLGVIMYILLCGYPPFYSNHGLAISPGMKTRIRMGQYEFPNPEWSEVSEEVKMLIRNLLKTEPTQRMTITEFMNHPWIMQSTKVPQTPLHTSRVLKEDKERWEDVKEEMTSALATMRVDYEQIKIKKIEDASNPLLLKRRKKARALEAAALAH
Chain of Phosphatidylinositol 4,5-bisphosphate 3-kinase catalytic subunit alpha isoform (Homo sapiens), P42336 [E545A] (P42336 whole entry E545A, canonical isoform): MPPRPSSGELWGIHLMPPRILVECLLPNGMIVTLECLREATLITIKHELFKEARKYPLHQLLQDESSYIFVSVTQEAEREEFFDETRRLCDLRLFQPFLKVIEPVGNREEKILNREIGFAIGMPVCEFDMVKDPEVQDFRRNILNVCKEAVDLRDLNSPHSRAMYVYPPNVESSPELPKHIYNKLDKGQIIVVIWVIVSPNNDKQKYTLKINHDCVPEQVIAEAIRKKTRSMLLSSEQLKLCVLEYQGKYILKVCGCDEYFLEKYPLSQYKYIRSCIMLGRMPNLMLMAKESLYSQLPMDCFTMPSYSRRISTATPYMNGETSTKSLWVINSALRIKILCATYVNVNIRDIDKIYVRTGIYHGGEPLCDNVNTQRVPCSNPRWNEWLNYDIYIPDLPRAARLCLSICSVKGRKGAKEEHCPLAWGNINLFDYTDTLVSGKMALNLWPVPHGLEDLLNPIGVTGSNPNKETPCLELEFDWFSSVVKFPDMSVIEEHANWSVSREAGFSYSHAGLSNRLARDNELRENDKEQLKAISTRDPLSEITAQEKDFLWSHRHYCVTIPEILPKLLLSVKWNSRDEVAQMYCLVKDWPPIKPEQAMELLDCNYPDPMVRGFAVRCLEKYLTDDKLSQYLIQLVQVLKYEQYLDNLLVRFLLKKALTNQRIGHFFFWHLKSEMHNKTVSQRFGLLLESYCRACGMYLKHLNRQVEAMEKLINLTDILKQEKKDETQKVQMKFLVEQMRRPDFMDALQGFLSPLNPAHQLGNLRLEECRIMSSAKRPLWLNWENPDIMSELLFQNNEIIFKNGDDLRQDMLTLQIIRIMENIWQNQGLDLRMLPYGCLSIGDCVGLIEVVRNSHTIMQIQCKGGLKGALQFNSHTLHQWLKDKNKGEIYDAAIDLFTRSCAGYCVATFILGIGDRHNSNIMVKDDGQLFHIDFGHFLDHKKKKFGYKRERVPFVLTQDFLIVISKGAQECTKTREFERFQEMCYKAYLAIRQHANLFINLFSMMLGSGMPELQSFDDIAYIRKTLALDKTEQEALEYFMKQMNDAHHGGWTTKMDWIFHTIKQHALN
Chain of Tyrosine-protein kinase receptor Tie-1 (Homo sapiens) (P35590 whole entry): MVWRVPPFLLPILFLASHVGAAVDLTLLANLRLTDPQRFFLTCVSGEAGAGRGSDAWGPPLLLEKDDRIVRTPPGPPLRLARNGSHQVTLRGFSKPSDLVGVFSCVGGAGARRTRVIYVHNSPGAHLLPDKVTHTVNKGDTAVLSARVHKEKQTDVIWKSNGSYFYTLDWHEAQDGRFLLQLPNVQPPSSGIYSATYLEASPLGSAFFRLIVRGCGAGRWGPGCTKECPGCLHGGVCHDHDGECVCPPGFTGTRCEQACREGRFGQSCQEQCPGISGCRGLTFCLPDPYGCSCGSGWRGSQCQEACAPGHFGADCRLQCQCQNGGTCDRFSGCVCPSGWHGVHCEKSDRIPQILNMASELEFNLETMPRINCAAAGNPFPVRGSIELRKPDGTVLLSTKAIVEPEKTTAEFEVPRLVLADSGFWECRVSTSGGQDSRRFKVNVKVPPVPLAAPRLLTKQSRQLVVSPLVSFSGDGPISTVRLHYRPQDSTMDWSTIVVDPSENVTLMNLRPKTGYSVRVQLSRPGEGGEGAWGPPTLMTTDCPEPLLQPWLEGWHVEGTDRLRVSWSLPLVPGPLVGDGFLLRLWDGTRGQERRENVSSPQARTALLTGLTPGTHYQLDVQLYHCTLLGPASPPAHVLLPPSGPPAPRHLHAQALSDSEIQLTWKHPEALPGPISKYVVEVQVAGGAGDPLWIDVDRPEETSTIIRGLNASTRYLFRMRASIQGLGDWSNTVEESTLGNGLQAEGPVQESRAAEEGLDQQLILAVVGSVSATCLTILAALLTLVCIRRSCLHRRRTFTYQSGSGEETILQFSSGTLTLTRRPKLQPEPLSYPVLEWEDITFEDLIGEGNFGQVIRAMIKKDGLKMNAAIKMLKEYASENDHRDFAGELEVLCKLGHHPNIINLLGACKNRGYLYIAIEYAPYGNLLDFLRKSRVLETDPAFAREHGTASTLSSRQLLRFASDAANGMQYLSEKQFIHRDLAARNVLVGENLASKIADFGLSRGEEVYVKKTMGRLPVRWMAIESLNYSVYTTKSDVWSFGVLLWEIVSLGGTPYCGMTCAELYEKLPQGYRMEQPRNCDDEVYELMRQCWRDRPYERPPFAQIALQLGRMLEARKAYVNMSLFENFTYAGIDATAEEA
Chain of Protein kinase C delta type (Homo sapiens) (Q05655 whole entry, looked up): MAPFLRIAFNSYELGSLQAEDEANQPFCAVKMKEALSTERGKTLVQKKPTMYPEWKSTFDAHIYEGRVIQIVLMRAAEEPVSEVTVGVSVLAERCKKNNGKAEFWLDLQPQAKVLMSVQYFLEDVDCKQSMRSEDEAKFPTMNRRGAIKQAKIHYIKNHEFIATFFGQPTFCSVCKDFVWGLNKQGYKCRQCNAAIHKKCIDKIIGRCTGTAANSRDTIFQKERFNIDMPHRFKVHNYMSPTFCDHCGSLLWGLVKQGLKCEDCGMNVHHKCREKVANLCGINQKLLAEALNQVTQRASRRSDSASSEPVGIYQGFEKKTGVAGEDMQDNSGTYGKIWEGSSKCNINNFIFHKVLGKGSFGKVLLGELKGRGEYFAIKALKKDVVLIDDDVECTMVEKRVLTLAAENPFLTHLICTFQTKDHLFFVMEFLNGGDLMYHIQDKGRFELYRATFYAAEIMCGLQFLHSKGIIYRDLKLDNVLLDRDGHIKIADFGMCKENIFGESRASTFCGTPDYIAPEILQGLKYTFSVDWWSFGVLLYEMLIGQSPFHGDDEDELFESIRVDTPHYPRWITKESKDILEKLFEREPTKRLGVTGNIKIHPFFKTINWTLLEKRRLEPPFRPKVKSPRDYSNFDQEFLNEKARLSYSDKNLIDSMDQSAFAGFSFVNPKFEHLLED

inhibition [1] [%] | inhibition [2] [%] | inhibition [3] [%] | inhibition [4] [%] | inhibition [5] [%] | inhibition [6] [%] | inhibition [7] [%] | inhibition [8] [%] | inhibition [9] [%] | inhibition [10] [%] | Compound
< 50 | < 50 | < 50 | < 50 | < 50 | < 50 | < 50 | < 50 | < 50 | < 50 | CC(=O)N1CCN(c2cc(-c3cnc4c(c3)N(Cc3cc(Cl)ccc3C(F)(F)F)CCN4)ccn2)CC1
< 50 | < 50 |  |  |  | < 50 |  |  | < 50 | < 50 | O=C(O)c1ccc(-c2cnc3c(c2)N(Cc2cc(Cl)ccc2C(F)(F)F)CCN3)cc1
< 50 | < 50 |  |  |  | < 50 |  |  | < 50 | < 50 | O=C(c1ccc(-c2cnc3c(c2)N(Cc2cc(Cl)ccc2C(F)(F)F)CCN3)cc1)N1CCCCC1
< 50 | < 50 | < 50 | < 50 | < 50 | < 50 | < 50 | < 50 | < 50 | < 50 | CN1CCN(c2ccc(-c3cnc4c(c3)N(Cc3cc(Cl)ccc3C(F)(F)F)CCN4)cn2)CC1
< 50 | < 50 | < 50 | < 50 | < 50 | < 50 | < 50 | < 50 | < 50 | < 50 | CN1CCN(c2ccc(-c3cnc4c(c3)N(Cc3cc(F)ccc3F)CCN4)cn2)CC1
< 50 | < 50 | < 50 | < 50 | < 50 | < 50 | < 50 | < 50 | < 50 | < 50 | CN1CCN(c2ccc(-c3cnc4c(c3)N(Cc3cc(Cl)ccc3Cl)CCN4)cn2)CC1
< 50 | < 50 |  |  |  | < 50 |  |  | < 50 | < 50 | COC1CCN(C(=O)c2ccc(-c3cnc4c(c3)N(Cc3cc(Cl)ccc3C(F)(F)F)CCN4)cc2)CC1
< 50 | < 50 | < 50 | < 50 | < 50 | < 50 | < 50 | < 50 | < 50 | < 50 | CN1CCN(c2ccc(-c3cnc4c(c3)N(Cc3c(F)ccc(F)c3Cl)CCN4)cn2)CC1
< 50 | < 50 | 81 | < 50 | < 50 | < 50 | < 50 | < 50 | < 50 | < 50 | FC(F)(F)c1ccc(Cl)cc1CN1CCNc2ncc(-c3ccnc(N4CCNCC4)c3)cc21
< 50 | < 50 |  |  |  | < 50 |  |  | < 50 | < 50 | O=C(c1ccc(-c2cnc3c(c2)N(Cc2cc(Cl)ccc2C(F)(F)F)CCN3)cc1)N1CCC(N2CCCC2)CC1
